Data reported in ChEMBL document CHEMBL1156322, “Synthesis and biological evaluation of nitrogen-containing benzophenone analogues as TNF-alpha and IL-6 inhibitors with antioxidant activity” (Bioorg Med Chem Lett, 2010).
Activity calls are given as the source filed them. The calls are words filed in the database; no cut-off is given here.

How the values were obtained:
[1] = tested on: Radical scavenging activity; test: Antioxidant activity assessed as DPPH free radical scavenging activity at 1 uM after 10 mins by spectrophotometry; type: functional
THP-1 [2] = test: Antiinflammatory activity in LPS-stimulated human THP1 cells assessed as inhibition of IL6 formation at 1 uM pretreated 30 mins before LPS challenge measured after 24 hrs by ELISA; type: functional; set-up: scale not given: the % may be the effect or the level left
Method in brief: (§1)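 PMA-differentiated human THP-1 cells in RPMI 1640 with 10% FBS, penicillin and streptomycin. Compound or vehicle (0.5% DMSO) was added for 30 min at 37 °C, then E. coli 0127:B8 LPS. Cells were incubated 24 h at 37 °C, 5% CO2. Supernatant TNF-α and IL-6 were measured by ELISA. Percent inhibition of release was calculated versus control.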

[3] = tested on: Radical scavenging activity; test: Antioxidant activity assessed as DPPH free radical scavenging activity at 1 mM after 20 mins by spectrophotometry
[4] = tested on: Radical scavenging activity; test: Antioxidant activity assessed as DPPH free radical scavenging activity at 1 uM after 2 mins by spectrophotometry; type: functional
THP-1 [5] = test: Antiinflammatory activity in LPS-stimulated human THP1 cells assessed as inhibition of TNFalpha formation at 10 uM pretreated 30 mins before LPS challenge measured after 24 hrs by ELISA; type: functional; set-up: scale not given: the % may be the effect or the level left; method in brief: as §1
[6] = tested on: Radical scavenging activity; test: Antioxidant activity assessed as DPPH free radical scavenging activity at 1 uM after 6 mins by spectrophotometry; type: functional
THP-1 [7] = test: Antiinflammatory activity in LPS-stimulated human THP1 cells assessed as inhibition of IL6 formation at 10 uM pretreated 30 mins before LPS challenge measured after 24 hrs by ELISA; type: functional; set-up: scale not given: the % may be the effect or the level left; method in brief: as §1
[8] = tested on: Radical scavenging activity; test: Antioxidant activity assessed as DPPH free radical scavenging activity at 1 uM after 4 mins by spectrophotometry; type: functional
[9] = Cytotoxicity against LPS-stimulated human THP-1 cells at 10 uM after 24 hrs by CCK-8 assay; settings: THP-1, 24 h
[10] = tested on: Radical scavenging activity; test: Antioxidant activity assessed as DPPH free radical scavenging activity at 1 uM after 8 mins by spectrophotometry; type: functional
THP-1 [11] = test: Antiinflammatory activity in LPS-stimulated human THP1 cells assessed as inhibition of TNFalpha formation at 1 uM pretreated 30 mins before LPS challenge measured after 24 hrs by ELISA; type: functional; set-up: scale not given: the % may be the effect or the level left; method in brief: as §1

SMILES | Activity [1] | Activity (THP-1 [2]) | Activity [3] | Activity [4] | Activity (THP-1 [5]) | Activity [6] | Activity (THP-1 [7]) | Activity [8] | Activity [9] | Activity [10] | Activity (THP-1 [11])
COc1cc(OC)c(C(=O)c2ccccc2F)c(O)c1CN1CCOCC1 | 8.21% | 19% | 19.7% | 3.5% | 27% | 4.74% | 89% | 4.2% | 39% | 6.8% | 
COc1cc(OC)c(C(=O)c2cccc(Cl)c2)c(O)c1CN1CCCC1 | 2.11% | 41% | 5.13% | 0.5% | 37% | 1.82% | 81% | 1.6% | 53% | 2.1% | 
COc1cc(O)c(C(=O)c2cccc(F)c2)c(OC)c1 | inactive | 38% | inactive | inactive | 0% | inactive | 81% | inactive | 24% | inactive | 
COc1cc(OC)c(C(=O)c2ccccc2Br)c(O)c1CN1CCCCC1 | 32.5% | 22% | 64.4% | 10.8% | 78% | 17.7% | 98% | 14.2% | 61% | 25.4% | 
COc1cc(O)c(C(=O)c2ccccc2F)c(OC)c1 | 18.9% | 11% | 32.4% | 8.2% | 47% | 13.6% | 71% | 12.5% | 53% | 16.8% | 
COc1cc(OC)c(C(=O)c2cccc(Cl)c2)c(O)c1CN1CCOCC1 | 15.9% | 42% | 33.4% | 5.52% | 1% | 9.45% | 83% | 6.44% | 39% | 14.6% | 
O=C(O)c1cc(O)c(O)c(O)c1 | 46.9% |  |  | 18.2% |  | 19.4% |  | 22.7% |  | 38.4% | 
C[C@@H]1C[C@H]2[C@@H]3CCC4=CC(=O)C=C[C@]4(C)[C@@]3(F)[C@@H](O)C[C@]2(C)[C@@]1(O)C(=O)CO [DEXAMETHASONE] |  |  |  |  |  |  |  |  |  |  | 73%
COc1cc(OC)c(C(=O)c2cccc(Cl)c2)c(O)c1CN1CCCCC1 | 22.8% | 33% | 45.3% | 9.2% | 11% | 14.8% | 83% | 11.4% | 31% | 20.9% | 
COc1cc(OC)c(C(=O)c2cccc(F)c2)c(O)c1CN1CCCC1 | 4.78% | 34% | 7.29% | 0.92% | 1% | 2.11% | 93% | 4.51% | 34% | 3.78% | 
COc1cc(OC)c(C(=O)c2ccccc2F)c(O)c1CN1CCN(C)CC1 | 6.2% | 21% | 17.5% | 3.3% | 19% | 4% | 83% | 3.95% | 40% | 5.4% | 
COc1cc(O)c(C(=O)c2cccc(Cl)c2)c(OC)c1 | 7.6% | 31% | 16.4% | 3.21% | 0% | 4.2% | 78% | 3.9% | 49% | 6.52% | 
COc1cc(OC)c(C(=O)c2cccc(Cl)c2)c(O)c1CN1CCN(C)CC1 | inactive | 54% | inactive | inactive | 100% | inactive | 100% | inactive | 77% | inactive | 
COc1cc(OC)c(C(=O)c2cccc(F)c2)c(O)c1CN1CCOCC1 | inactive | 35% | inactive | inactive | 21% | inactive | 86% | inactive | 42% | inactive | 
COc1cc(OC)c(C(=O)c2ccccc2Br)c(O)c1CN1CCCC1 | inactive | 19% | inactive | inactive | 99% | inactive | 100% | inactive | 84% | inactive | 
COc1cc(OC)c(C(=O)c2ccccc2Br)c(O)c1CN1CCOCC1 | 2.95% | 19% | 6.23% | 0.8% | 65% | 1.9% | 97% | 1.2% | 66% | 2.11% | 
COc1cc(OC)c(C(=O)c2ccccc2F)c(O)c1CN1CCCCC1 | 34.6% | 18% | 73.3% | 13.7% | 0% | 23% | 84% | 16.9% | 31% | 28.9% | 
COc1cc(OC)c(C(=O)c2cccc(F)c2)c(O)c1CN1CCN(C)CC1 | 22.6% | 47% | 40.4% | 9.5% | 54% | 18.5% | 97% | 15.8% | 22% | 19.4% | 
COc1cc(OC)c(C(=O)c2ccccc2F)c(O)c1CN1CCCC1 | 11.9% | 15% | 24.8% | 3.6% | 10% | 6.45% | 87% | 4.24% | 27% | 9.5% | 
COc1cc(O)c(C(=O)c2ccccc2Br)c(OC)c1 | inactive | 7% | inactive | inactive | 11% | inactive | 72% | inactive | 43% | inactive | 
COc1cc(OC)c(C(=O)c2ccccc2Br)c(O)c1CN1CCN(C)CC1 | 7.59% | 9% | 13.5% | 3.2% | 20% | 4.5% | 81% | 3.95% | 23% | 6.8% | 
COc1cc(OC)c(C(=O)c2cccc(F)c2)c(O)c1CN1CCCCC1 | 13.7% | 30% | 24.7% | 4.2% | 0% | 9.25% | 87% | 5.98% | 27% | 11.8% | 
